Measured values taken from ChEMBL document CHEMBL1132190, “Synthesis of 1-substituted 3-(chloromethyl)-6-aminoindoline (6-amino-seco-CI) DNA minor groove alkylating agents and structure-activity relationships for their cytotoxicity” (J Med Chem, 1999).
≈ marks a conversion by molar mass, not a printed value.

Tests used:
[1] = test system: EMT6; test: Cytotoxicity in murine mammary carcinoma tumor cell line-EMT6, by growth inhibition assay.; assay type: functional, cell-based; conditions: Mus musculus
Outline: (§1)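 Log-phase monolayers in α-MEM with 5% FBS, no antibiotics; seeded at 200 (AA8), 300 (UV4) or 50 (EMT6) cells/well. After 24 h, exposed to drug (DMSO stock, final DMSO <1%, medium pH 7.4) for 4 h at 37 °C, 5% CO₂, aerobic. Washed, then regrown 4 days. Methylene blue staining read cell density. IC50 = 50% growth inhibition versus same-plate controls.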

[2] = Solubility in 0.1 M phosphate buffer (pH 7.0) at room temperature.; assay type: physicochemical; conditions: read-out: S
Outline: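 Solid suspended in 0.1 M phosphate buffer pH 7.0, sonicated 5 min at room temperature, centrifuged 5 min. Supernatant assayed by HPLC against a standard curve of known concentrations in acetonitrile. Three determinations, averaged.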

[3] = test system: UV4; test: Cytotoxicity in chinese hamster ovary tumor cell line -UV4 (repair deffective ERCC-1 mutant), by growth inhibition assay.; assay type: functional, cell-based; conditions: Cricetulus griseus; outline: as §1
[4] = test system: CHO-AA8; test: Cytotoxicity in chinese hamster ovary tumor cell line-AA8, by growth inhibition assay.; assay type: functional, cell-based; conditions: Cricetulus griseus; outline: as §1
[5] = test system: SK-OV-3; test: Cytotoxicity in human ovarian tumor cell line-SKOV3, by growth inhibition assay.; assay type: functional, cell-based
Outline: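 SKOV3 log-phase monolayers in α-MEM with 5% FBS, no antibiotics; 600 cells/well. After 24 h, 4 h aerobic drug exposure at 37 °C, 5% CO₂ (DMSO stock, final DMSO <1%, medium pH 7.4). Washed, then regrown 5 days. Methylene blue staining gave cell density. IC50 = 50% growth inhibition versus controls on the same plate.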

solubility [2] [µM] | Structure (SMILES) | IC50 [1] [nM] | IC50 [3] [nM] | IC50 [4] [nM] | IC50 [5] [nM]
> 1200 | COc1cc2cc(C(=O)N3CC(CCl)c4ccc(N)cc43)[nH]c2cc1OCCN(C)C (stereo not given) | 110 | 39 | 220 | 150
– | CCCC(=O)Nc1cc(/C=C/C(=O)N2CC(CCl)c3ccc(N)cc32)n(C)c1 (stereo not given) | 910 | 310 | 2100 | 1900
– | COc1ccc2[nH]c(S(=O)(=O)N3CC(CCl)c4ccc(N)cc43)cc2c1 (stereo not given) | 4900 | 4300 | 8200 | 2700
47 (≈ 20.8 µg/mL) | COc1cc(OCCN(C)C)c2[nH]c(C(=O)N3CC(CCl)c4ccc(N)cc43)cc2c1 (stereo not given) | 90 | 29 | 140 | 160
700 (≈ 289 µg/mL) | CN(C)CCOc1ccc2[nH]c(C(=O)N3CC(CCl)c4ccc(N)cc43)cc2c1 (stereo not given) | 120 | 44 | 160 | 260
– | Nc1ccc2c(c1)N(C(=O)c1cc3cc(NC(=O)c4cc5ccccc5o4)ccc3[nH]1)CC2CCl (stereo not given) | 190 | 87 | 160 | 600
– | COc1ccc2oc(C(=O)N3CC(CCl)c4ccc(N)cc43)cc2c1 (stereo not given) | 640 | 120 | 880 | 1100
23 (≈ 8.18 µg/mL) | COc1ccc2[nH]c(C(=O)N3CC(CCl)c4ccc(N)cc43)cc2c1 (stereo not given) | 230 | 47 | 310 | 670
– | COc1ccc2oc(S(=O)(=O)N3CC(CCl)c4ccc(N)cc43)cc2c1 (stereo not given) | 2600 | 2800 | 6600 | 4400

Structure (SMILES) | solubility [2] [µM] | IC50 [1] [nM] | IC50 [3] [nM] | IC50 [4] [nM] | IC50 [5] [nM]
COc1cc2cc(C(=O)N3CC(CCl)c4ccc(N)cc43)[nH]c2c(OC)c1OC (stereo not given) | 32 (≈ 13.3 µg/mL) | 270 | 55 | 350 | 630
